Measured values published in ChEMBL document CHEMBL1124857, “A radiotracer for mapping cholinergic neurons of the brain” (1990).

Tests used:
[1] = species on record: Mus musculus; test: Percentage dose injected in the whole brain of mouse was determined.; format: functional
In short: (§1)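 Female CD-1 mice (18–27 g; n = 4 or 5 per tracer) were given the tracer by tail-vein injection under ether anesthesia. Doses were 7.2–10.8 μCi of the 125I-labeled tracer or 5.0 μCi of the 3H-labeled tracer. Mice were killed 4 h later. Tissues were excised, weighed, and counted by gamma or liquid-scintillation counting. Values are % injected dose/g, or % dose in whole brain, normalized to a 25 g mouse.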

[2] = system: Mus musculus; test: Evaluated for the radiotracer concentration in cerebral cortex of mouse brain, 4 hr after intravenous injection; format: functional, organism-based; in short: as §1
[3] = system: Mus musculus; test: Evaluated for the radiotracer concentration in cerebellum of mouse brain, 4 hr after intravenous injection; format: functional, organism-based; in short: as §1
[4] = system: Mus musculus; test: Evaluated for the radiotracer concentration in striatum of mouse brain, 4 hr after intravenous injection; format: functional, organism-based; in short: as §1
[5] = tested as the 125I-labelled form

SMILES: OC1Cc2cccc([125I])c2CC1N1CCC(c2ccccc2)CC1 (racemic)
- Dose [1]: 0.56%

SMILES: O[C@@H]1Cc2cccc(I)c2C[C@H]1N1CCC(c2ccccc2)CC1
- Dose [1]: 1.03%
- Dose/g [2]: 2.56%
- Dose/g [3]: 0.23%
- Dose/g [4]: 6.26%

SMILES: O[C@H]1Cc2cccc([125I])c2C[C@@H]1N1CCC(c2ccccc2)CC1
- Dose [1]: 0.06%

SMILES: OC1Cc2cccc(I)c2CC1N1CCC(c2ccccc2)CC1 (racemic)
- Dose/g [2, 5]: 1.17%
- Dose/g [3, 5]: 0.2%
- Dose/g [4, 5]: 3.29%

SMILES: OC1CCCCC1N1CCC(c2ccccc2)CC1 (stereo unspecified)
- Dose/g ([2]; tested as the 3H-labelled form): 0.42%
- Dose/g ([3]; tested as the 3H-labelled form): 0.1%
- Dose/g ([4]; tested as the 3H-labelled form): 0.4%

SMILES: O[C@H]1Cc2cccc(I)c2C[C@@H]1N1CCC(c2ccccc2)CC1
- Dose/g [2, 5]: 0.12%
- Dose/g [3, 5]: 0.06%
- Dose/g [4, 5]: 0.26%

SMILES: [3H]OC1CCCCC1N1CCC(c2ccccc2)CC1 (stereo unspecified)
- Dose [1]: 0.24%
